The source of these data is article PMC2112435 (The Journal of Cell Biology, 1983).

Experiment [1] concerns polymorphonuclear leukocytes (PMNs). The experiment in a line: 3H-FNLLP peptide uptake and release by PMN monolayers. In kind it is cell-based, rabbit.
The test system is the same in experiment [2]. The conditions noted are these: chemotactic peptide taken up by PMNs; cited from earlier work.
Experiment [3] shares this test system. As to the kind of experiment: 125I-BSA uptake and release of TCA-precipitable BSA by PMNs. In kind it is cell-based, rabbit. The conditions noted are these: for k2, rate constant of further processing / k3, rate constant of release of intact material / k3/k2 + k3 / Rate constant for depletion of Ap: Table I. The method in brief: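 Rabbit PMNs in HBSS with 2.4 mg/ml HEPES, 3.3×10^6 cells/ml, settled 15 min at 23°C as a monolayer. Incubated 30 min at 37°C with ¹²⁵I-BSA (6.5 μCi/ml), 1% unlabeled BSA and 2×10^-8 M unlabeled FNLLP to stimulate pinocytosis. Washed 10 min at 4°C, then held in fresh HBSS at 37°C or 4°C for varied times. Medium assayed for TCA-precipitable counts. k3 (release) and k2 (digestion/storage) taken from a kinetic pinosome model.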

Where [4] appears, read: Table I line 2, 2 x 10-0 M/L as printed.
[5] abbreviates: Table I line 4, 2 X 10^-5 M/L as printed (second time).

As for “N-formyinorleucylleucylphenylalanme [FNLLP]”, in experiment [1] (2 x 10^-8 M 3H-FNLLP, 37C (Fig. 10)), the “rate constant of filling the reversible pinocytic pool” value turned out to be 0.165 min⁻¹. Besides, the “k2, rate constant of further processing (digestion or storage)” value in experiment [1] (Table I line 1, 2 X 10^-5 M/L) was 0.097 min⁻¹; in experiment [1] (Table I line 3, 2 X 10^-7 M/L), 0.117 min⁻¹; in experiment [1] (setting [5]), 0.131 min⁻¹; in experiment [1] (Table I line 5, 2 X 10^-9 M/L) it was 0,128 min-1. Further, the “k3, rate constant of release of intact peptide” value is 0.101 min⁻¹ in experiment [1] (Table I line 1, 2 X 10^-5 M/L); 0.095 min⁻¹ in experiment [1] (setting [4]); 0.081 min⁻¹ in experiment [1] (Table I line 3, 2 X 10^-7 M/L); 0.067 min⁻¹ in experiment [1] (setting [5]); 0,070 min-1 in experiment [1] (Table I line 5, 2 X 10^-9 M/L). The “k3/k2 + k3” value in experiment [1] (Table I line 1, 2 X 10^-5 M/L) worked out at 0.51; in experiment [1] (setting [4]), 0.50; in experiment [1] (Table I line 3, 2 X 10^-7 M/L), 0.41; in experiment [1] (setting [5]) it was 0.34; in experiment [1] (Table I line 5, 2 X 10^-9 M/L), 0.35. For the same substance, the “probability that pinocytosed material will be released intact, ratio k3/(k2 + k3)” value in experiment [1] (estimate from Table I) is listed as “approximately 0.5”. For the same substance, in experiment [1] (inhibitor cocktail (5 mM 2-deoxy-D-glucose, 1 mM sodium fluoride, 0.3 M sucrose, glucose-free HBSS), 37C, 2 x 10^-8 M 3H-FNLLP), the “t1/2 of release of accumulated peptide as intact peptide” value is 4 min. Besides, the “time at which the amount of peptide accumulated reaches a plateau” value in experiment [1] (inhibitor cocktail, 2 x 10^-8 M 3H-FNLLP, 37C (Fig. 5)) is ~ 15 min. In experiment [1] (inhibitor cocktail, 37C, 2 x 10^-8 M 3H-FNLLP), the “rate constant of release of intact peptide” value stood at 0.173 min⁻¹. In addition, in experiment [2], the “t1/2 of release as digested peptide” value is recorded as 23 min.
With “BSA: bovine serum albumin (fatty-acid-free), iodinated by the chloramine-T method, pinocytic marker”, in experiment [3] (BSA 1.5 X 101 cpm/L as printed), the “k2, rate constant of further processing” value turned out to be 0.080 min⁻¹; the “k3, rate constant of release of intact material” value was 0,103 min-1; the “k3/k2 + k3” value was 0.56. In experiment [3] (BSA 3.7 X 109 cpm/L), the “k2, rate constant of further processing” value is on record as 0,076 min-1; the “k3, rate constant of release of intact material” value was determined as 0.108 min⁻¹; the “k3/k2 + k3” value is 0.59. Besides, the “Rate constant for depletion of Ap” value in experiment [3] (BSA concentration 1.5 X 101 cpm/L as printed) was found to be 0.182 min⁻¹. For the same substance, the “Rate constant for depletion of Ap” value in experiment [3] (BSA concentration 3.7 X 109 cpm/L) was 0.182 min⁻¹. Besides, the “rate constant of release of TCA-precipitable BSA” value in experiment [3] (as Fig. 4, release at 37C) stood at 0.182 min⁻¹. Also, in experiment [3] (uptake primarily via bulk-fluid-phase), the “half-life of release of intact material” value is given as approximately 4 min.
